Screening results (PubChem BioAssay)
Shown are actives, neighbours in structure and some others; about 4% of the full set was active somewhere.
KCNQ1 inh – inhibitors of human KCNQ1 potassium channel | hit rate 1.3% among 310,000 | B-score at 10 µM | AID 2642 | CHO-K1 KCNQ1, FluxOR thallium flux fluorescence; stronger effect = higher value;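 active = compounds whose thallium flux B-score, printed positive for inhibition, exceeds three library SD while starting fluorescence stays within three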;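 note: channel opened by potassium depolarization with thallium stimulus after 20 min compound exposure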
hERG protect – compounds protecting human hERG from proarrhythmic drug block; AID 1511; Q12809; activation (rescue from dofetilide block), less the hit threshold, % at 10 µM; CHO-hERG, FluxOR thallium flux, dofetilide IC70 present; hit rate 0.51% among 310,000;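 active = activation above the mean of controls blocked by dofetilide plus 5 SD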;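 note: thallium influx through hERG after potassium depolarization seen as dye fluorescence rise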
KCNK3 block – human KCNK3 channel inhibition, primary screen; AID 602410; hit rate 0.84% among 340,000; CHO-KCNK3 thallium flux, FluxOR fluorescence; stronger effect = lower value; O14649; B-score at 10 µM;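 active = B-score under library mean minus 4 SD, starting fluorescence ratio at most library mean plus 5 SD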;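 note: more negative B-score means stronger inhibition of thallium flux through KCNK3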
KCNK9 inh – blocks the human KCNK9 two-pore domain potassium channel | AID 488922 | hit rate 1.2% among 310,000 | B-score at 10 µM | HEK293 KCNK9, FluxOR thallium flux fluorescence; stronger effect = lower value | Q9NPC2;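 active = ratio B-score over 3 SD below the library mean, with starting fluorescence within 5 SD of its mean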;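 note: negative B-score means less thallium flux so channel inhibition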
KCNQ1 act – potentiators or activators of human KCNQ1 potassium channel; P51787; CHO-K1 KCNQ1, thallium flux FluxOR fluorescence; stronger effect = higher value; B-score at 10 µM; hit rate 0.35% among 310,000;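 active = fluorescence ratio B-score, a plate-corrected score, at least three library SD, with initial intensity B-score within 5 SD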
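assay system = KCNQ1-transfected CHO-K1 cells | medium = assay buffer with matched DMSO | probe or stimulus = depolarizing K+/Tl+ stimulus, K2SO4 and Tl2SO4 each 12.5 mM in 5x stock | dosing = single dose | incubation = dye 90 min, compound 20 min, room temperature | detection = kinetic FluxOR fluorescence, 10 s baseline plus 110 s post-stimulus | evaluation = ratio B score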
PHOSPHO1 inh – inhibitors of human PHOSPHO1 phosphatase; hit rate 1.1% among 290,000; inhibition, % at 13.3 µM; recombinant PHOSPHO1, absorbance phosphatase assay; AID 1565; Q8TCT1; in the data active = inhibition above about 60%
KCNQ1 block val – reconfirmed blocker of the human KCNQ1 potassium channel | shares compounds with KCNQ1 inh | KCNQ1 cell line, FluxOR thallium flux fluorescence | inhibition, % at 10 µM | hit rate 93% among 1,600;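 active = primary screen active, with duplicate mean exceeding buffer control mean plus 3 SD of buffer wells, cut at about 28% in these data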
CHO Tl flux – KCNQ1 inhibitor counter-screen hit in parental CHO cells; hit rate 21% among 1,600; fluorescence ratio (Tl flux) at 10 µM; parental CHO-K1, FluxOR thallium flux fluorescence ratio; stronger effect = lower value; zero means no signal rise above baseline; AID 588366; shares compounds with KCNQ1 inh;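 active = mean of duplicate thallium-flux fluorescence ratios in parental host cells more than 5 SD below the buffer control mean, cut at about 0.38 in these data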;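 note: ratio is peak minus minimum fluorescence divided by baseline fluorescence; actives read low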
KCNQ1 APC inh – blocks human KCNQ1 current in automated patch clamp; shares compounds with KCNQ1 inh; KCNQ1-CHO cells; calls only at 10 µM; hit rate 20% among 490;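 active = KCNQ1 current drop exceeding 3 SD of negative control wells, seen in both duplicate runs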;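 note: steady state current during a 2 s step from -80 to +40 mV; negative values mean current inhibition and positive values mean potentiation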
KCNQ2 inh – rat KCNQ2 inhibition in KCNQ1 inhibitor specificity screen; shares compounds with KCNQ1 inh; KCNQ2 cells, FluxOR thallium flux fluorescence; inhibition, % at 10 µM; hit rate 71% among 1,600;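 active = mean percent inhibition of the KCNQ2 thallium signal more than 5 SD above the buffer-only control wells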;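 note: KCNQ2 expressed in CHO cells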
KCNQ1 KCNE1 spec – selectivity of KCNQ1 inhibitors: inhibition of human KCNQ1/KCNE1 channel; shares compounds with KCNQ1 inh; KCNQ1/KCNE1 cells, FluxOR thallium flux fluorescence; AID 652147; inhibition, % at 10 µM; hit rate 77% among 1,600;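 active = mean percent inhibition of duplicate wells above the buffer-only control mean plus 3 SD of those controls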
Target sequence (P51787 whole entry, looked up): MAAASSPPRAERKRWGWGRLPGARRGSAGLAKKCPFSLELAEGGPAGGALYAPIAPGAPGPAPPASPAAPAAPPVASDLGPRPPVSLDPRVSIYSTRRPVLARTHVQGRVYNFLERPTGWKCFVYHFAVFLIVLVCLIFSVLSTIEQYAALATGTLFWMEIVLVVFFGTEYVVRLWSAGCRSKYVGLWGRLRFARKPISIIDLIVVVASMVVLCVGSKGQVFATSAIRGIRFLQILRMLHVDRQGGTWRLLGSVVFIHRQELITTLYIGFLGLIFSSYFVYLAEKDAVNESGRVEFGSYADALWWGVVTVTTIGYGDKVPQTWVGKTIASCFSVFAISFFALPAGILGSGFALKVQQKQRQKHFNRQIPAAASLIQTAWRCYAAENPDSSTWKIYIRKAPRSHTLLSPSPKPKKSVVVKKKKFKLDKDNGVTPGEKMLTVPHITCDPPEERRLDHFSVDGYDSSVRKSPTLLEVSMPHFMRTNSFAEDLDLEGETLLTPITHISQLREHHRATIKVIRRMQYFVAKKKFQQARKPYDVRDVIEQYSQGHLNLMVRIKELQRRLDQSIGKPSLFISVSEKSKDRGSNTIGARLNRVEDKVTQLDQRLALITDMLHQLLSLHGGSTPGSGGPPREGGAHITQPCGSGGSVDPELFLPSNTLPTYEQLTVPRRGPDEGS
Hits are given with their value; – = inactive; · = no result given; + = active, no number.

SMILES | KCNQ1 inh | hERG protect | KCNK3 block | KCNK9 inh | KCNQ1 act | PHOSPHO1 inh | KCNQ1 block val | CHO Tl flux | KCNQ2 inh | KCNQ1 KCNE1 spec | others
CCn1c(SCC(=O)N/N=C/C=C/c2ccco2)nnc1-c1ccccc1 | – | – | – | – | – | – | · | · | · | ·
COc1ccccc1N(C(=O)c1snc(C(N)=O)c1N)C(C(=O)NCc1ccccc1)c1ccc(C)o1 (stereo unspecified) | – | – | – | – | – | – | · | · | · | ·
Cc1ccc(-c2nc3ccccc3nc2-c2ccccc2)cc1 | 15 | – | – | – | – | – | 88 | – | 108% | 152% | KCNQ1 APC inh=+
CNC(=S)NCc1ccc2[nH]c3c(c2c1)CCCC3 | – | – | – | – | – | – | · | · | · | ·
O=C1Nc2cc(C(=O)NCCN3CCCCCC3)ccc2S/C1=C\c1ccccc1 | – | – | – | – | – | – | · | · | · | ·
Cc1ccc(Nc2nc3nonc3[nH]c2=O)cc1Cl | 9 | – | – | – | – | – | 29.0 | – | – | –
CCn1nc(C)c(CNC(=O)c2cc(COc3ccc(F)cc3Cl)on2)c1C | 8 | – | – | – | – | – | 39.5 | – | – | –
Cc1ccc(S(=O)(=O)N2CC[C@@H]2C(=O)O)cc1 | – | – | – | – | – | · | · | · | · | ·
CC(Oc1cccc(Cl)c1)C(=O)Nc1cc(S(=O)(=O)N2CCCCC2)ccc1N1CCOCC1 (stereo unspecified) | 9 | – | – | – | – | · | 69 | – | 94% | 95%
CC(C)N(CCNC(=O)c1ccc(OCC2CCCO2)cc1)C(C)C (stereo unspecified) | – | – | – | – | – | – | · | · | · | ·
COc1cccc(-c2cn3nc4c(nc3n2)CCCC4)c1 | – | – | – | – | – | – | · | · | · | ·
COc1ccc(NS(=O)(=O)c2ccc(-c3cnc(C4CC4)o3)cc2)cc1OC | 8 | – | – | – | – | – | 86 | – | 83% | –
O=C1C=C(c2ccc(Cl)nc2)C[C@@H](c2ccc3c(c2)OCO3)C1 | · | · | – | · | · | · | · | · | · | ·
Oc1cccc(NC(=S)Nc2ccc(SC(F)F)cc2)c1 | 10 | – | – | – | – | – | 68 | – | – | 90%
CC(=O)N1CCN(S(=O)(=O)c2ccc(S(=O)(=O)N3CCCC(C)C3)cc2)CC1 (stereo unspecified) | – | – | – | – | – | – | · | · | · | ·
Cc1cccc(NC(=O)C23CCC(C)(/C(=N/O)C2)C3(C)C)c1 (stereo unspecified) | – | – | – | – | – | – | · | · | · | ·
O=S(=O)(Nc1ccon1)c1ccc(Br)s1 | – | – | – | – | – | – | · | · | · | ·
CCOc1ccccc1N1CCN(C(=O)Nc2ccc(F)c(Cl)c2)CC1 | 9 | – | – | – | – | – | 98.5 | – | 82.3% | – | KCNQ1 APC inh=–
COc1cc(OC)cc(-c2c(-c3ccc(F)cc3)c3cc(Br)ccc3n2C)c1 | · | · | – | · | · | · | · | · | · | ·
COc1c(S(=O)(=O)N2CCN(C)CC2)ccc(Cl)c1Cl | 7 | – | – | – | – | – | – | – | – | 56.0%
CCC1(CC)Cc2ccccc2-c2nc(-c3ccccc3)oc(=O)c21 | 7 | – | – | – | – | – | 59.5 | – | 103.3% | 91.0%
Cc1c(Cl)cccc1NC(=S)NCCc1ccc(Cl)cc1 | 15 | – | – | – | – | – | 73.0 | – | 79.0% | 51.0%
Cc1occc1-c1nnc(SC(C)C(=O)Nc2ccccc2F)o1 (stereo unspecified) | · | · | – | · | · | · | · | · | · | ·
O=C(Nc1ccccc1)c1ccc(NC2CCCCC2)c(S(=O)(=O)N2CCOCC2)c1 | – | – | – | – | – | – | · | · | · | ·
FC(F)(F)c1cc(-c2ccco2)nc(N2CCN(Cc3ccccc3)CC2)n1 | 8 | – | – | – | – | – | 82 | – | 75% | 106%
SMILES | KCNQ1 inh | hERG protect | KCNK3 block | KCNK9 inh | KCNQ1 act | PHOSPHO1 inh | KCNQ1 block val | CHO Tl flux | KCNQ2 inh | KCNQ1 KCNE1 spec | others
O=C(NCCCn1ccnc1)/C(=C/c1ccco1)NC(=O)c1ccccc1 | – | – | – | – | – | · | · | · | · | ·
Cc1cc(C)c2ccc3c(C)c(C)nc3c2[nH]1 | 8 | – | – | – | – | – | 38.0 | – | – | 49.0%
Cn1c(CCN2CCCCC2)nc2cc(NS(=O)(=O)c3ccc(Cl)cc3)ccc21 | 8 | – | – | – | – | – | – | – | – | 57.5%
O=C(COC(=O)c1c(F)cccc1F)Nc1ccc2c(c1)OCO2 | · | · | – | · | · | · | · | · | · | ·
S=C(NCCc1cccc(Cl)c1)NCc1ccccc1 | 8 | – | – | – | – | – | 66.0 | – | – | 55.5%
O=C(c1ccccc1)C(CCC(CN1CCOCC1)C(=O)c1ccccc1)CN1CCOCC1 (stereo unspecified) | – | – | – | – | – | – | · | · | · | ·
O=C(CN1CCCN(Cc2ccc(F)cc2Cl)C1=O)NC1CCCCCCC1 | – | – | – | – | – | – | · | · | · | ·
COc1ccc(-c2[nH]ncc2CN(C)Cc2cccnc2)c(OC)c1 | – | – | – | – | – | – | · | · | · | ·
O=C(NCc1ccco1)c1cccc(Nc2nc3ccc(Br)cc3[nH]2)c1 | 8 | – | – | – | – | – | 163 | 0.33 | 128% | +
O=C(Nc1nc(-c2ccccc2)cs1)C1CCCCN1S(=O)(=O)c1ccc(Cl)cc1 (stereo unspecified) | 10 | – | – | – | – | – | 90 | – | 93% | 131% | KCNQ1 APC inh=–
Cc1cc(C)nc(NC(=NCCc2c[nH]c3ccccc23)NC(=O)Nc2ccc(Cl)cc2)n1 | 6 | – | – | – | – | – | 47.5 | – | 88.3% | 89.5%
S=C(NCc1ccncc1)Nc1ccc(Cl)c(Cl)c1 | 6 | – | – | – | – | – | 33.0 | – | – | –
CCOC(=O)c1c(C)nc(C(Cl)(Cl)Cl)nc1N | 8 | – | – | – | – | – | 86 | – | – | 88%
Cc1cc(C)nc(SCC(=O)Nc2ccnc3ccccc23)n1 | 6 | – | – | – | – | – | 90.0 | – | 89.7% | – | KCNQ1 APC inh=–
Cc1ccc2[nH]c(=O)c(CN(c3cccc(C)c3C)S(=O)(=O)c3ccccc3)cc2c1 | – | – | – | – | – | – | · | · | · | ·
O=C(O)C1(c2ccccc2)CCN(S(=O)(=O)c2ccccc2)CC1 | – | – | – | – | – | – | · | · | · | ·
Cc1ccc(CNC(=O)c2cn(C)c(=O)c3c2c2ccccc2n3C)o1 | – | – | – | – | – | – | · | · | · | ·
